Results from PMC3773219 (Biochemistry, 2013).

Experiments:
protein kinases = settings: cited from earlier work
Pim1 = Pim1 (Homo sapiens, UniProt P11309); test: Enzyme coupled kinase assay, Pim1; assay type: biochemical; settings: for reduction of Pim1 activity: relative to consensus peptide 2 (kcat/KM)
Procedure, shortened: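 His6-tagged human Pim1 was expressed in E. coli and purified on Ni-NTA. It was treated with alkaline phosphatase, and phospho and non-phospho forms were separated on Q-Sepharose. The coupled PK/LDH assay ran at room temperature with 20 mM MgCl2, 100 mM Tris pH 7.4, 1 mM ATP, 1 mM PEP, 0.2 mM NADH and 0–2400 μM peptide or PTP-PEST catalytic domain (aa 5–300). It was started with 40–1200 nM Pim1, read at A340, and initial rates were fitted for kcat, KM and/or kcat/KM.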

GST-Csk = GST-Csk (Homo sapiens, UniProt P41240); test: Enzyme coupled kinase assay, GST-Csk; assay type: biochemical; settings: kcat/KM with GST-Csk relative to peptide 16
Procedure, shortened: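 GST-tagged wild-type human Csk was expressed in E. coli DH5α and purified on glutathione-Sepharose. The pyruvate kinase/lactate dehydrogenase coupled assay ran at room temperature in 100 mM Tris pH 7.4 with 5 mM MnCl2, 5 mM NaCl, 5 mM KCl, 10 mM DTT, 1 mM ATP, 1 mM PEP, 0.2 mM NADH and 0–2400 μM peptide. It was started with 1–3 μM GST-Csk and A340 followed continuously. Initial rates (<2 min) were fitted to Michaelis-Menten or V = kcat[E][S]/KM.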

native Csk = settings: cited from earlier work
MKK6 = target: T1, MKK6 (Homo sapiens, UniProt P52564, S207E/T211E); test: Kinase assay by HPLC, MKK6; assay type: biochemical; settings: peptide as MKK6 substrate
T1 sequence (P52564 1-334 S207E/T211E): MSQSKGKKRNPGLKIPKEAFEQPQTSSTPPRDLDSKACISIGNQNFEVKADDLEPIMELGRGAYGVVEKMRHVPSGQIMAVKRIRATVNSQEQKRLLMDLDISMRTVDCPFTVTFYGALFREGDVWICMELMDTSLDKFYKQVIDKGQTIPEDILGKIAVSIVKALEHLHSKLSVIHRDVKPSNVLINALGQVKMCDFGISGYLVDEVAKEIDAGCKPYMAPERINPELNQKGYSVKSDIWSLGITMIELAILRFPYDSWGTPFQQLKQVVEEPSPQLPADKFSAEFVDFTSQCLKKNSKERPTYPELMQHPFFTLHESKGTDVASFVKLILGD

Pim1, sequence (P11309 whole entry, the tested form may be a part): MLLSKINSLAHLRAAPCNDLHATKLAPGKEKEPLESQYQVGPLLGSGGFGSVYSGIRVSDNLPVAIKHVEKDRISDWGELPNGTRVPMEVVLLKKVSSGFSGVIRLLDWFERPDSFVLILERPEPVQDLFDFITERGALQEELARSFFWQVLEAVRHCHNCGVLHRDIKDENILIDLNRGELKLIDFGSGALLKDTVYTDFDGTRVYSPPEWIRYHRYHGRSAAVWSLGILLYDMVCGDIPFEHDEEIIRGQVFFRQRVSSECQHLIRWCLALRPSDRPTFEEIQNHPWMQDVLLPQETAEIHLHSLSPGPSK
GST-Csk, sequence (P41240 whole entry): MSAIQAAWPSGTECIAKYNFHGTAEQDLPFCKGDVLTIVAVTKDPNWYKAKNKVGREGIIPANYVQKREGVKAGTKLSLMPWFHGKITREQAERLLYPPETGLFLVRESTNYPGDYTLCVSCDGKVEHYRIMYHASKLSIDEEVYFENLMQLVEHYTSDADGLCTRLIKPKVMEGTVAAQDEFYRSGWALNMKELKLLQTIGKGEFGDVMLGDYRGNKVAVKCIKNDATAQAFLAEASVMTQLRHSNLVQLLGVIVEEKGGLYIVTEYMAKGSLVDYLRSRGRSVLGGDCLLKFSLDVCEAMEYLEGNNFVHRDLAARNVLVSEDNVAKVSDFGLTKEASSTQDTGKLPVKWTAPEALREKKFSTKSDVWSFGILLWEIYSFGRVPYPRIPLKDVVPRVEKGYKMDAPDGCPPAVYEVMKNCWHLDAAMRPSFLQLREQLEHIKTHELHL

Q: For `Nc1ncnc2c1ncn2[C@@H]1O[C@H](COP(=O)(O)OP(=O)(O)OP(O)(O)=S)[C@@H](O)[C@H]1O` [[γ-S]ATP, adenosine 5′-O-(3-thio)triphosphate], which “decrease of catalytic activity of kinases on substitution of [γ-S]ATP for ATP” value (protein kinases) is on record?
A: 15–30 fold

Q: Which “effect of substitution on Pim1 activity” value (Pim1; relative to consensus peptide 2) does the source give for AYAHPTGMYY [Peptide 5] here?
A: abolished the Pim1 activity

Q: For Ac-DDEPIYAELADIT-NH2 [Peptide 23], which “more active than the previous consensus peptide (16)” value (GST-Csk) is on record?
A: 11 fold

Q: With “Ac-KKKKEEIYFFF-NH2 [Peptide 16, reference compound]” as the molecule, how does the kcat/KM (native Csk; native Csk, previously reported) read?
A: 6050 M⁻¹ s⁻¹

Q: With Ac-RRRYEILPTWNVY-NH2 [Peptide 13] as the molecule, how does the Km (MKK6) read?
A: > 500 µM

Q: Which “kcat/KM of Csk protein substrates” value (native Csk; protein substrates of Csk) does the source give for Lck: Csk protein substrate here?
A: 200000 M⁻¹ s⁻¹

Q: Which “reduction of Pim1 activity” value (Pim1) does the source give for RYRDPTGMYY [Peptide 6] here?
A: 620 fold

Q: For RYRHPTPMYY [Peptide 7], which “reduction of Pim1 activity” value (Pim1) is on record?
A: 62 fold

B1: PTP-PEST: non-receptor protein tyrosine phosphatase; recombinant catalytic domain of human PTP-PEST (amino acids 5–300) (protein, UniProt Q05209 5-300, looked up, fragment)
chain: EILRKFIQRVQAMKSPDHNGEDNFARDFMRLRRLSTKYRTEKIYPTATGEKEENVKKNRYKDILPFDHSRVKLTLKTPSQDSDYINANFIKGVYGPKAYVATQGPLANTVIDFWRMIWEYNVVIIVMACREFEMGRKKCERYWPLYGEDPITFAPFKISCEDEQARTDYFIRTLLLEFQNESRRLYQFHYVNWPDHDVPSSFDSILDMISLMRKYQEHEDVPICIHCSAGCGRTGAICAIDYTWNLLKAGKIPEEFNVFNLIQEMRTQRHSAVQTKEQYELVHRAIAQLFEKQLQL
modifications: catalytic domain GST tag
Q: For B1, which kcat/KM (Pim1; recombinant PTP-PEST protein as Pim1 substrate, enzyme-coupled assay) is on record?
A: 34000 M⁻¹ s⁻¹
